Laboratory results published in ChEMBL document CHEMBL3867444, “Design and synthesis of new potent PTP1B inhibitors with the skeleton of 2-substituted imino-3-substituted-5-heteroarylidene-1,3-thiazolidine-4-one: Part I” (Eur J Med Chem, 2016).

How the values were obtained:
[1] = target: T1, Tyrosine-protein phosphatase non-receptor type 1 (Homo sapiens) (UniProt P18031); test: Inhibition of human recombinant GST-tagged PTP1B catalytic domain expressed in Escherichia coli BL21-[…] plus (DE3) at 5 ug/ml using pNPP as substrate relative to control
T1 sequence (whole entry): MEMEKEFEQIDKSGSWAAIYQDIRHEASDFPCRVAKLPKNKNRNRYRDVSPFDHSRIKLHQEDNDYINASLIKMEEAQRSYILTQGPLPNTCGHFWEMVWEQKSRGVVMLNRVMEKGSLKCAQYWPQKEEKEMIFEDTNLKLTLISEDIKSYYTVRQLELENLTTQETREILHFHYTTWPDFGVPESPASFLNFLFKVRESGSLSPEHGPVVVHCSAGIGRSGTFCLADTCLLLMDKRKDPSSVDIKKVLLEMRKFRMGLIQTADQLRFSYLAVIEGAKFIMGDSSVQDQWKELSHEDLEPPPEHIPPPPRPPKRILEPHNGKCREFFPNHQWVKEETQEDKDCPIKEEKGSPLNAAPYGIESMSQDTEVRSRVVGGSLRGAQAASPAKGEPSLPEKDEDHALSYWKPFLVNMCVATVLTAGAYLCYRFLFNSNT

[2] = target: T2, M-phase inducer phosphatase 2 (Homo sapiens) (UniProt P30305); test: Inhibition of human recombinant GST-tagged CDC25B assessed as reduction in dephosphorylation of florigenic phosphatase substrate at 5 ug/ml preincubated for 1 hr followed by substrate addition measured after 1 hr by fluorescence assay relative to control
T2 sequence (whole entry): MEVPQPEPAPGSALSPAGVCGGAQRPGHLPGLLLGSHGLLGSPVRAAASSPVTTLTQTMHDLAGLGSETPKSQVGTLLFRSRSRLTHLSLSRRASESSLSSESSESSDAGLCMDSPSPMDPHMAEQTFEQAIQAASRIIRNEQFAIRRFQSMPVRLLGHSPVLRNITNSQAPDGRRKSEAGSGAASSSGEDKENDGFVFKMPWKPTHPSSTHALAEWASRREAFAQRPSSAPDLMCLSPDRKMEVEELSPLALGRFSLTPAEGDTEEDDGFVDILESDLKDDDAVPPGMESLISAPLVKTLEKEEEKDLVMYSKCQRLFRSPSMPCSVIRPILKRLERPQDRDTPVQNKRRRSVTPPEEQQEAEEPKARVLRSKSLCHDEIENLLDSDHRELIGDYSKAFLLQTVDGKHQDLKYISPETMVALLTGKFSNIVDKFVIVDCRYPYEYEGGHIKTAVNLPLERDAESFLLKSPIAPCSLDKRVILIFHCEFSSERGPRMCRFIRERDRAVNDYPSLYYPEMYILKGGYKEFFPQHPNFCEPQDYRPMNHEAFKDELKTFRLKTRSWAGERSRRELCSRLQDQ

[3] = target: T1, Tyrosine-protein phosphatase non-receptor type 1 (Homo sapiens); test: Inhibition of human recombinant GST-tagged PTP1B catalytic domain expressed in Escherichia coli BL21-[…] plus (DE3) at 20 ug/ml using pNPP as substrate relative to control
[4] = target: T3, Tyrosine-protein phosphatase non-receptor type 1 (Homo sapiens, UniProt P18031); test: Inhibition of human recombinant GST-tagged PTP1B catalytic domain expressed in Escherichia coli BL21-[…] plus (DE3) using pNPP as substrate
T3 sequence (P18031 whole entry): T1 sequence (whole entry)

[5] = target: T4, M-phase inducer phosphatase 2 (Homo sapiens, UniProt P30305); test: Inhibition of human recombinant GST-tagged CDC25B assessed as reduction in dephosphorylation of florigenic phosphatase substrate preincubated for 1 hr followed by substrate addition measured after 1 hr by fluorescence assay
T4 sequence (P30305 whole entry): T2 sequence (whole entry)
How it was run: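 Purified GST-CDC25B fusion protein was preincubated with compound for 1 h, then fluorescein diphosphate (5mM) was added. Fluorescence was read within the linear range of the reaction after 1 h at room temperature. Na₃VO₄ served as positive control and DMSO as negative control.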

[6] = target: T3, Tyrosine-protein phosphatase non-receptor type 1; test: Inhibition of PTP1B (unknown origin)

Row | Compound | inhibition [1] | inhibition [2] | inhibition [3] | IC50 [4] | IC50 [5] | IC50 [6]
1 | CCOC(=O)c1c(C)[nH]c(/C=C2\S/C(=N\c3cccc(F)c3)N(c3cccc(F)c3)C2=O)c1C | 74.2% | 82.8% | 96.3% | 6.83 µM | 3.39 µM | 
2 | CCOC(=O)c1c(C)[nH]c(/C=C2\S/C(=N\c3ccc(F)cc3)N(c3ccc(F)cc3)C2=O)c1C | 82.7% | 84.7% | 94.5% | 6.09 µM | 2.87 µM | 
3 | CCOC(=O)c1c(C)[nH]c(/C=C2\S/C(=N\c3ccccc3F)N(c3ccccc3F)C2=O)c1C | 45% | 64.2% | 98.3% |  | 3.66 µM | 
4 | Cc1cc(I)cc2c1NC(c1cccc(N)c1)C1CC=CC21 (stereo not given) |  |  |  |  |  | 7.5 µM
5 | CCOC(=O)c1c(C)[nH]c(/C=C2\S/C(=N\c3ccc(OC)cc3)N(c3ccc(OC)cc3)C2=O)c1C | 47.7% | 76.5% | 98.7% |  | 2.74 µM | 
6 | CCOC(=O)c1c(C)[nH]c(/C=C2\S/C(=N\c3ccccc3)N(c3ccccc3)C2=O)c1C | 81.1% | 83.7% | 99.9% | 8.66 µM | 1.66 µM | 
7 | CC/N=C1\S/C(=C\c2ccc(OCCN(C)c3ccccn3)cc2)C(=O)N1CC |  |  | 42.1% |  |  | 
8 | CCOC(=O)c1c(C)[nH]c(/C=C2\S/C(=N\c3ccc(C)cc3)N(c3ccc(C)cc3)C2=O)c1C |  |  | 28.4% |  |  | 
9 | CC(C)N1C(=O)/C(=C/c2ccc(OCCN(C)c3ccccn3)cc2)S/C1=N\O | 19.3% | 98.5% | 67.5% |  | 2.47 µM | 
10 | SODIUM ORTHOVANAD |  |  |  |  | 0.91 µM | 
11 | CCOC(=O)c1c(C)[nH]c(/C=C2\S/C(=N/O)N(C(C)C)C2=O)c1C | 49% | 80.2% | 95.8% |  | 5.83 µM | 
